Assay results reported in ChEMBL document CHEMBL5154854, “Identification of a Vitamin-D Receptor Antagonist, MeTC7, which Inhibits the Growth of Xenograft and Transgenic Tumors In Vivo” (J Med Chem, 2022).
Activity calls are given as the source filed them. The calls are words filed in the database; no cut-off is given here.

How the values were obtained:
IGROV-1 = test: Cytotoxicity against human IGROV-1 cells assessed as reduction in cell viability incubated for 24 hrs by MTS assay; assay type: functional, cell-based; settings: dose 0.25-1.25 µM, DDE = dose-dependent effect
In short: (§1)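 Ovarian lines seeded 5,000 cells/well, attached overnight, treated 24 h in complete medium (DMSO ≤0.2%); MTS reagent 1:10 in fresh RPMI 2–4 h, absorbance 490 nm; triplicate, % of DMSO-treated cells.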

[1] = Toxicity in NSG mouse xenografted with human ES2 cells assessed as body weight change at 10 mg/kg, ip measured upto 30 days; assay type: organism-based; settings: in vivo, 720 h, time < 30 day
ES-2 = test: Anti-tumor activity against human ES2 cells xenografted in NSG mouse assessed as reduction in tumor volume at 10 mg/kg, ip measured upto 30 days; assay type: functional, organism-based; settings: time <= 30.0 day
In short: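 NSG mice, 6–8 weeks, injected subcutaneously in right flank with ES2 (250,000) or SH-SY5Y/BE(2)C (1 million) cells in cold matrigel/serum-free RPMI 1:1. Once palpable, 10 mg/kg IP M–F vs vehicle; volume (length × width2)[…]; BE(2)C and ES2 monitored alternate days; endpoint 2000 mm3; % change in volume, t-test.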

HEK-293T = test: Cytotoxicity against HEK-293T cells assessed as inhibition of cell proliferation upto 100 uM incubated for 18 hrs by MTS assay; assay type: toxicity, cell-based; settings: human
SH-EP1 = test: Cytotoxicity against human SH-EP1 cells assessed as reduction in cell viability incubated for 48 hrs by MTS assay; assay type: functional, cell-based; settings: dose 0.1-10 µM, DDE = dose-dependent effect
In short: (§2)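 Neuroblastoma lines seeded 5,000 cells/well, attached overnight, treated 48 h in complete medium (DMSO ≤0.2%); MTS reagent 1:10 in fresh RPMI 2–4 h, absorbance 490 nm.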

[2] = biological target: T1, Vitamin D3 receptor (Homo sapiens) (UniProt P11473); test: Antagonist activity at VDR LBD (unknown origin) using Alexa Fluor 647-labeled SRC2-3 as substrate incubated for 2 hrs in presence of calcitriol by fluorescence polarization assay; settings: filed as antagonist
T1 sequence (whole entry): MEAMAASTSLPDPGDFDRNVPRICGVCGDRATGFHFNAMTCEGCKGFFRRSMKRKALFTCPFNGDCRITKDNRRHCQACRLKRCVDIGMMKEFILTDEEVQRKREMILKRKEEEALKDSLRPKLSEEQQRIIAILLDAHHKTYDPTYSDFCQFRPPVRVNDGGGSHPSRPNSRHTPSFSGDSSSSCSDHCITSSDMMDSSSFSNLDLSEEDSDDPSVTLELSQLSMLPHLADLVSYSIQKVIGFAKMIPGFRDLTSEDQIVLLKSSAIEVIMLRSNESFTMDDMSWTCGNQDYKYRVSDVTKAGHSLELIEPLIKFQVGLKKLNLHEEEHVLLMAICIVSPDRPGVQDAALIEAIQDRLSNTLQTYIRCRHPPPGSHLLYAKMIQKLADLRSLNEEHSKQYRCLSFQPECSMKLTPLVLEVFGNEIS
In short: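 VDR-LBD (0.1 μM) with Alexa Fluor 647-labelled SRC2-3 (17.5 nM) and 10 nM 1,25(OH)2D3 in 25 mM PIPES, 50 mM NaCl, 0.01% NP-40, pH 6.75. Compounds were serially diluted 1:2 from 10 mM DMSO stocks and incubated 2 h. Polarization was read at 635/685 nm. Three independent experiments in quadruplicate; IC50 by variable-slope nonlinear regression.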

[3] = biological target: T1, Vitamin D3 receptor (Homo sapiens); test: Antagonist activity at VDR LBD (unknown origin) transfected in HEK-293T cells assessed as inhibition of 1,25(OH)2D3-induced receptor transactivation incubated for 16 hrs by Bright-Glo luciferase assay; assay type: cell-based; settings: filed as antagonist
In short: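 HEK293T on matrigel, lipid-transfected with VDR-CMV plasmid and CYP24A1-luciferase reporter; after 16 h, replated at 15,000 cells/well, compound added 4 h later together with 10 nM 1,25(OH)2D3; 16 h at 37 °C, 5% CO2; luminescence read. At least two independent experiments in quadruplicate; nonlinear regression, variable slope.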

[4] = biological target: T1, Vitamin D3 receptor (Homo sapiens); test: Antagonist activity at VDR in human 2008 cells assessed as suppression of RXR-alpha expression at 250 nM incubated for 18 hrs by western blot analysis relative to control; assay type: cell-based; settings: filed as antagonist
In short: (§3)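 2008 ovarian cancer cells exposed 250 nM, 18 h; immunoblot with loading control (GAPDH for RXR-α, α-tubulin for Importin-4); band densitometry normalized to loading control.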

[5] = biological target: T1, Vitamin D3 receptor (Homo sapiens); test: Antagonist activity at VDR in human 2008 cells assessed as suppression of importin-4 expression at 250 nM incubated for 12 to 18 hrs by western blot analysis relative to control; assay type: cell-based; settings: filed as antagonist, time 12-18 hrs; in short: as §3
SK-OV-3 = test: Cytotoxicity against human SK-OV-3 cells assessed as reduction in cell viability incubated for 24 hrs by MTS assay; assay type: functional, cell-based; settings: dose 0.25-1.25 µM, DDE = dose-dependent effect; in short: as §1
OVCAR-8 = test: Cytotoxicity against human OVCAR-8 cells assessed as reduction in cell viability incubated for 24 hrs by MTS assay; assay type: functional, cell-based; settings: dose 0.25-1.25 µM, DDE = dose-dependent effect; in short: as §1
2008 [6] = test: Cytotoxicity against human 2008 cells assessed as reduction in cell viability incubated for 24 hrs by MTS assay; assay type: functional, cell-based; settings: dose 0.25-1.25 µM, DDE = dose-dependent effect; in short: as §1
Caov-3 cell line = test: Cytotoxicity against human Caov-3 cell line assessed as reduction in cell viability incubated for 24 hrs by MTS assay; assay type: functional, cell-based; settings: dose 0.25-1.25 µM, DDE = dose-dependent effect; in short: as §1
2008 [7] = test: Induction of apoptosis in human 2008 cells assessed as cleaved PARP1 expression levels at 250 nM incubated for 18 hrs by western blot analysis (reference value: 4%); assay type: functional
Mus musculus = test: Downregulation of VDR expression in tumor of NSG mouse xenografted with human SK-OV-3 cells at 10 mg/kg, ip by confocal microscopy based immunohistochemistry analysis; assay type: functional, organism-based
D283 Med [8] = test: Anti-tumor activity against human D283 Med cells xenografted in NSG mouse assessed as reduction in tumor volume at 10 mg/kg, ip measured on day 12; assay type: functional, organism-based; settings: time 12.0 day
In short: (§4)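 NSG mice implanted subcutaneously with 1 million D283, PANC-1 or BXPC-3 cells in matrigel/DMEM 1:1; once palpable, 10 mg/kg IP M–F vs vehicle; volume (length × width2)[…], % change; endpoint 2000 mm3; tumors excised and weighed; unpaired t-test.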

D283 Med [9] = test: Anti-tumor activity against human D283 Med cells xenografted in NSG mouse assessed as reduction in tumor size at 10 mg/kg, ip measured on day 12; assay type: functional, organism-based; settings: time 12.0 day; in short: as §4
PANC-1 = test: Anti-tumor activity against human PANC-1 cells xenografted in NSG mouse assessed as reduction in tumor growth at 10 mg/kg, ip measured on day 12; assay type: functional, organism-based; settings: time 12.0 day; in short: as §4
BXPC-3 = test: Anti-tumor activity against human BXPC-3 cells xenografted in NSG mouse assessed as reduction in tumor growth at 10 mg/kg, ip measured on day 18; assay type: functional, organism-based; settings: time 18.0 day; in short: as §4
LA-N-5 = test: Cytotoxicity against human LA-N-5 cells assessed as reduction in cell viability incubated for 48 hrs by MTS assay; assay type: functional, cell-based; settings: dose 0.1-10 µM, DDE = dose-dependent effect; in short: as §2
SK-N-AS = test: Cytotoxicity against human SK-N-AS cells assessed as reduction in cell viability incubated for 48 hrs by MTS assay; assay type: functional, cell-based; settings: dose 0.1-10 µM, DDE = dose-dependent effect; in short: as §2

## CC(C)CCC[C@@H](C)[C@H]1CC[C@@H]2[C@]1(C)CCC1[C@]23C=C[C@]2(C[C@@H](OC(=O)CBr)CC[C@]12C)n1c(=O)n(C)c(=O)n13 (stereo partly specified)
IGROV-1
  Activity: Dde
[1]
  Activity: Non-Toxic
ES-2
  Activity: Active
HEK-293T
  Activity: Non-Toxic
SH-EP1
  Activity: Dde
[2]
  Activity: 2.9 µM
[3]
  Activity: 20.8 µM
[4]
  fold change (FC): 0.29
[5]
  fold change (FC): 0.82
SK-OV-3
  Activity: Dde
OVCAR-8
  Activity: Dde
2008 [6]
  Activity: Dde
Caov-3 cell line
  Activity: Dde
2008 [7]
  Activity: 22.8%
Mus musculus
  inhibition: Active
D283 Med [8]
  Activity: Active
D283 Med [9]
  Activity: Active
PANC-1
  Activity: Active
BXPC-3
  Activity: Active
LA-N-5
  Activity: Dde
SK-N-AS
  Activity: Dde
